Rows were chosen to be rich in hits. Some 2.1% of all compounds tested hit in one or more screens of this group.
miR-122 sensor: inhibitors of miR-122 in Huh7 cells; Huh7 miR-122 Renilla luciferase sensor, 48 h; neutral wells = 0, positive control = 100; 340,000 tested, 0.3% active; activation (reporter increase), % at 12.5 µM;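 active = mean replicate activation score at least 90 and every replicate individually at or above 90; inconclusive = only one of the two criteria met; inactive = neither criterion met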;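 note: higher luciferase means less miR-122 activity so hits act as miR-122 inhibitors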
CAL PDZ FP-1: blocks peptide binding to human CAL PDZ domain; purified CAL PDZ, TMR-peptide fluorescence polarization, 1 h; inhibition, % at 20 µM; 330,000 tested, 0.02% active; AID 504414;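 active = highest replicate inhibition of at least 40%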;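 note: plate controls were DMSO neutral control wells for no effect and unlabeled competitor peptide control wells for full effect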
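Material: tagged CAL PDZ protein CerCALP, purified; buffer or medium: sodium phosphate/NaCl buffer pH 7.4 with TCEP, IgG, Thesit; also added: fluorescent TMR peptide probe; schedule: 1 h incubation at room temperature before polarization reading; technique: fluorescence polarization from S- and P-plane intensities, G-factor corrected; control set: unlabelled peptide and DMSO controls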
SR-BI DiI-HDL act: activators of SR-BI mediated HDL lipid uptake. activation, % at 12.5 µM. CHO ldlA[mSR-BI] cells, DiI-HDL uptake fluorescence, 3 h; 100 = double the neutral-control signal. AID 504775. 320,000 tested, 0.096% active;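 active = mean replicate activation of at least 60% and every replicate at or above 60%; inconclusive = mean or all-replicate condition met, but not both; inactive = mean below 60% and not all replicates reaching 60%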;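 note: 0% = median plate neutral-control signal and 100% = twice that signal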
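System: CHO ldlA[mSR-BI] cells / Medium: HEPES-buffered (25 mM, pH 7.4) F12 plus 0.5% BSA / Probe or stimulus: labelled HDL, 10 µg/mL / Doses: single compound concentration, delivered by pin transfer / Schedule: 3 h, 37 °C / Measured by: DiI fluorescence, bottom read / Measure: cell-associated DiI fluorescence as measure of HDL uptake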
CAL PDZ FP-2: inhibitors of human CAL PDZ peptide binding. purified CAL PDZ, TMR-peptide fluorescence polarization, 1 h. inhibition, % at 24.9 µM. 300,000 tested, 0.92% active. AID 602252;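 active = mean inhibition of at least 30% with at least half of replicates also reaching 30%; inconclusive = no clear call, values can overlap the other calls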;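 note: 0% = DMSO neutral control and 100% = excess unlabeled competitor peptide PRC23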
SR-BI DiI inh: inhibitors of mouse SR-BI mediated HDL lipid uptake | ldlA[mSR-BI] CHO cells, DiI-HDL uptake fluorescence, 3 h | Q61009 | inhibition, % at 12.5 µM | 320,000 tested, 0.96% active;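 active = mean replicate inhibition of at least 70% and a set share of replicates each scoring 70 or more; inconclusive = meets just one of the two criteria; inactive = fails both criteria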;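 note: 0% = median of neutral control wells and 100% = median of positive control wells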
Target sequence (Q61009 whole entry, looked up): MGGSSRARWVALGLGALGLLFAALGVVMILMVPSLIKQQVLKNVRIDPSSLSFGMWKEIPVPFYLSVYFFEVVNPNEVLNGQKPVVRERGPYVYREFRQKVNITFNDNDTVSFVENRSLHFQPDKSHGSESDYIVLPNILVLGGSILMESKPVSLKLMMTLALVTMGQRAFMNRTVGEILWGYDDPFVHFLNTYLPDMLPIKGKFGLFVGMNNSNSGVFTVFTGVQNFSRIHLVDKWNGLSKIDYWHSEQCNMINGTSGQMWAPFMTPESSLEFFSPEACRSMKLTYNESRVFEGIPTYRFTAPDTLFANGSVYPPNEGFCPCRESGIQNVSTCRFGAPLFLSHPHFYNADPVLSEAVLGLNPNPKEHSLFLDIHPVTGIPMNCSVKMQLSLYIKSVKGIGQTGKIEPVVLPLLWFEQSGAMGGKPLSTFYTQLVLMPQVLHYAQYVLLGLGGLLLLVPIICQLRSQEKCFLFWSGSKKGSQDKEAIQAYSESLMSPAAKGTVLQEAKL
ARNT-TACC3 inh: disruptors of human ARNT/TACC3 interaction; inhibition, % at 9.99 µM; Q9Y6A5; AID 623870; AlphaScreen His-ARNT PAS-B/GST-TACC3 binding, luminescence; TACC3 fragment carries E629A point mutation; 390,000 tested, 0.66% active;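 active = mean inhibition of replicates at least 50% and at least half of replicates each reaching 50%; inconclusive = half or more replicates reach 50% but mean below 50%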;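 note: 0% = complete ARNT plus TACC3 wells and 100% = ARNT alone without TACC3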
DiI quench: quenches DiI-HDL fluorescence, an SR-BI assay artifact | 470 tested, 20% active | shares compounds with SR-BI DiI inh | cell-free DiI-HDL fluorescence quenching, 30 min | AC50, µM (series often up to 35 µM), inactives show at the top dose activity change, negative = quenching | AID 540326;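 active = quenching, a falling signal, with AC50 below a set limit tied to the top valid dose, actives reach about 32 µM in these data; inconclusive = no clear call, values can overlap the other calls; inactive = rising signal, and the rest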
Numbers without * were called inactive; ? = inconclusive; . = not tested or not shown; [ ] = dose if it differs, or a comment.

SMILES | miR-122 sensor | CAL PDZ FP-1 | SR-BI DiI-HDL act | CAL PDZ FP-2 | SR-BI DiI inh | ARNT-TACC3 inh | DiI quench
C[C@H]1CCCCO[C@@H](CN(C)Cc2ccccc2)[C@@H](C)CN([C@@H](C)CO)C(=O)c2cc(NC(=O)c3ccccc3)ccc2O1 | 0[16.7 µM] | . | . | . | . | 5 | .
COc1ccc(OC)c(CCNC(=O)c2ccc3c(c2)N(Cc2ccccc2)CCS3)c1 | . | -1 | -76 | . | 76* | -3 | -4%
COc1ccc(C2/C=C\CN(S(=O)(=O)c3cccc4cccnc34)CC(=O)N2Cc2ccc(F)cc2)cc1 (stereo not drawn) | 10 | 0 | -53 | -1 | 53 | -5 | .
CO[C@H]1CN(C)C(=O)c2ccc(NC(=O)C3CCCCC3)cc2OC[C@@H](C)NC[C@@H]1C | -2[16.7 µM] | . | . | . | . | -2 | .
COCc1ccc(CN2CCc3c([nH]c4ccccc34)C2C(C)(C)C)o1 (stereo not drawn) | . | 1 | -13 | . | 13 | 45* | .
CCOc1ccc(CCNC(=O)Cn2ncn3nc(-c4ccc(OC)cc4)cc3c2=O)cc1 | 12 | -3 | -72 | . | 72* | 0 | -2%
CCCCCCOC(=O)CCc1c(C)nc(N)[nH]c1=O | -1 | -1 | 5 | -1 | -5 | -5 | .
O=C(CN1CCOCC1)Nc1nc(-c2ccc3c(c2)CCN3S(=O)(=O)c2ccccc2)cs1 | 8 | -5 | -48 | -4 | 48 | . | 3%
COc1ccc2nc(-c3ccc(N)cc3)[nH]c2c1 | -6 | -1 | -1 | . | 1 | 0 | .
COc1ccc(-c2nc(CN3CCN(c4ncnc5ccccc45)CC3)c(C)o2)c(OC)c1 | . | -1 | -72 | -7 | 72* | 9 | -1%
CC(C)OC(=O)c1cccc(C(=O)Nc2cccc(NC(=O)c3cccc(C(=O)OC(C)C)n3)n2)n1 | -4 | -4 | -72 | -3 | 72* | . | -4%
CC(=O)NCCC1CCN(C(=O)c2cc(COc3ccc(C)nc3)on2)CC1 | -11 | -1 | -76 | -4 | 76* | 1 | -6%
Cc1cccc(NCc2ccc(O)c3ncccc23)c1 | -29 | -2 | 7 | -1 | -7 | -4 | .
Cc1oc(C(C)(C)C)cc1C(=O)N1CCN(c2ncccc2C(F)(F)F)CC1 | . | 0 | -25 | -5 | 25 | 13 | .
Cc1cc(C(=O)COC(=O)c2ccc(Cl)c(S(N)(=O)=O)c2)c(C)n1C1CC1 | . | -1 | -75 | 41* | 75* | 5 | 2%
COc1ccc(-c2sc(NC(C)=O)nc2-c2ccccc2)cc1 | . | 0 | -80 | -1 | 80* | -6 | .
C[C@@H]1CN([C@@H](C)CO)C(=O)c2cc(-c3ccc(F)cc3)cnc2O[C@H]1CN(C)C(=O)Cc1ccccc1 | 7[16.7 µM] | . | . | . | . | 18 | .
CCCC(O)(CCN1CCOCC1)c1ccc(Br)cc1 (stereo not drawn) | -2 | 1 | 7 | -3 | -7 | -6 | .
CCN(CC(=O)NCc1ccccn1)S(=O)(=O)c1cc(Cl)ccc1Cl | -5 | -1 | 21 | 0 | -21 | 3 | .
C[C@@H]1CN([C@H](C)CO)C(=O)Cc2cc(NC(=O)Cc3cn(C)c4ccccc34)ccc2O[C@H]1CN(C)Cc1ccc(C(F)(F)F)cc1 | 4[16.7 µM] | . | . | . | . | 16 | .
Cc1cc(SC(C)C(=O)Nc2ncc(Cl)cc2Cl)nc2ccccc12 (stereo not drawn) | 2 | 0 | -72 | 1 | 72* | 15 | -1%
COC(=O)C[C@@H]1CC[C@H]2[C@@H](COC[C@H](O)CN2S(=O)(=O)c2ccccc2C)O1 | -8[16.7 µM] | . | . | . | . | -2 | .
Cc1ccccc1C(=O)Nc1cc(NC(=O)c2ccccc2C)cc(C(=O)O)c1 | 5 | 0 | 11 | . | -11 | 0 | -3%
COCCOC(=O)C1=C(C)NC(=S)NC1/C=C/c1ccccc1 (stereo not drawn) | . | 0 | -40 | 0 | 40 | -4 | .
O=C(N/N=C/c1ccc(O)c(O)c1)c1cccc(S(=O)(=O)N2CCCCC2)c1 | -8 | 0 | -4 | -1 | 4 | 2 | .
SMILES | miR-122 sensor | CAL PDZ FP-1 | SR-BI DiI-HDL act | CAL PDZ FP-2 | SR-BI DiI inh | ARNT-TACC3 inh | DiI quench
Cc1cc(C)cc(NC2=CC(=O)CC(c3ccco3)C2)c1 (stereo not drawn) | . | -1 | -25 | . | 25 | -10 | .
C[C@H]1CN([C@@H](C)CO)C(=O)c2cc(C#CC3CCCCC3)cnc2O[C@@H]1CN(C)C | -4[16.7 µM] | . | . | . | . | . | .
CC(OC(=O)c1cccc(NS(C)(=O)=O)c1)C(=O)Nc1ccc(N2CCOCC2)cc1 (stereo not drawn) | -3 | -1 | -78 | 0 | 78* | -13 | -20%
Cn1c(C(=O)N2CCC(C(=O)N3CCN(Cc4ccc5c(c4)OCO5)CC3)CC2)cc2sccc21 | -8 | 0 | -72 | . | 72* | 4 | -3%
O=C(NC1CC1)c1ccc(CN(c2ccccc2)S(=O)(=O)c2ccccc2)cc1 | . | 0 | -74 | 3 | ? | 17 | 4%
C/C=C/c1ccc([C@H]2[C@@H](CO)N(Cc3ccccn3)[C@@H]2CNC(=O)CC)cc1 | 0[16.7 µM] | . | . | . | . | 23 | .
O=C(NC1CCCCC1)C(c1ccc2ncccc2c1)N(Cc1ccco1)C(=O)c1ccc2c(c1)OCCO2 (stereo not drawn) | 1 | -3 | 14 | -4 | -14 | 6 | -2%
O=C(Nc1ccccc1)c1ccc2c(c1)CCN2S(=O)(=O)c1ccccc1 | . | -1 | -76 | . | 76* | -19 | -1%
COc1ccccc1C#Cc1ccc([C@H]2[C@@H](C#N)N(C(=O)C3CC3)[C@H]2CO)cc1 | . | . | . | . | . | -4 | .
CCOc1ccc(NC(=O)CN2CCN(CC(=O)Nc3cc(OC)cc(OC)c3)CC2)cc1 | -7 | -1 | -81 | -2 | 81* | -6 | -1%
COc1ccc(N(CC(=O)NC2CCCC2)C(=O)Cn2nnc(-c3ccc(C)cc3)n2)cc1 | -2 | -2 | -8 | . | 8 | 2 | -3%
CCOC(=O)CNc1c(-c2ccccc2)nc2ccc(Cl)cn12 | -3 | -1 | . | -1 | 1 | 14 | .
C/C(=N\Nc1ccc(C(=O)c2c(C)cc3ccccn23)cc1[N+](=O)[O-])c1ccc(O)cc1 | -2 | -3 | . | -6 | . | -2 | .
